Nine molecules from ChEMBL document CHEMBL1240512, “Discovery of a potent and selective noncovalent linear inhibitor of the hepatitis C virus NS3 protease (BI 201335)” (J Med Chem, 2010) can be followed below.

What is called half-life is the time in which the quantity being followed falls by half. Read a high half-life as slow loss. Broadly, the bioavailability is dose-corrected exposure relative to a reference, in per cent. Low values mean poor availability, high ones good availability. By Cmax is commonly meant the peak of the concentration-time curve. The IC50 is the concentration that inhibits the measured activity by half. Higher therefore signals weaker potency. What is called AUC(0-inf) is the area under the concentration-time curve extrapolated to infinity. What is called EC50 is the midpoint of the concentration-response curve. Low values mean a more potent agent, high ones a less potent agent. Broadly, the clearance is the rate of elimination divided by the concentration. A high value points to a high capacity for elimination.

Test system in one data set: not listed separately
As to the kind of experiment: Half life in rat at 2 mg/kg, iv. The note with it: in vivo. It counts as ADME, organism-based. On the set-up: dose 2 mg/kg, route intravenous. An outline of the steps: (§1)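 Male Sprague-Dawley rats (275-300 g), fasted overnight with 10% dextrose water access, given 2 mg/kg intravenously. Blood drawn via right carotid cannula at 5 min and 0.25-8 h; plasma pooled from three animals per time point, solid-phase extraction, LC-MS measurement; parameters from noncompartmental analysis.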
Consider `C=C[C@@H]1C[C@]1(NC(=O)[C@@H]1C[C@@H](Oc2cc(-c3csc(NC(C)C)n3)nc3cc(OC)ccc23)CN1C(=O)[C@@H](NC(=O)OC1CCCC1)C(C)(C)C)C(=O)O`, for which the half-life is 2.6 h.

On to `C=C[C@@H]1C[C@]1(NC(=O)[C@@H]1C[C@@H](Oc2cc(-c3csc(NC(=O)CC(C)(C)C)n3)nc3cc(OC)ccc23)CN1C(=O)[C@@H](NC(=O)OC1CCCC1)C(C)(C)C)C(=O)O`, for which the half-life is 1.2 h.

As to `C=C[C@@H]1C[C@]1(NC(=O)[C@@H]1C[C@@H](Oc2cc(-c3csc(NC(=O)CC)n3)nc3c(C)c(OC)ccc23)CN1C(=O)[C@@H](NC(=O)OC1CCCC1)C(C)(C)C)C(=O)O`, the half-life is 1.7 h.

Test system in the next data set: not listed separately
Description: Oral bioavailability in rat at 5 mg/kg. The format is ADME, organism-based. The note with it: in vivo. The method, boiled down: (§2)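 Male Sprague-Dawley rats (275-300 g), fasted overnight with 10% dextrose in water; single oral gavage 5 mg/kg in 0.5% Methocel/0.3% Tween-80 (10 mL/kg). Carotid cannula sampling at 0-8 h; plasma pooled from three rats per time point, solid-phase extracted, LC-MS quantified; noncompartmental analysis. F derived using the 2 mg/kg iv arm.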
`C=C[C@@H]1C[C@]1(NC(=O)[C@@H]1C[C@@H](Oc2cc(-c3csc(NC(C)C)n3)nc3cc(OC)ccc23)CN1C(=O)[C@@H](NC(=O)OC1CCCC1)C(C)(C)C)C(=O)O` gave a bioavailability of 54%.

Turning to `C=C[C@@H]1C[C@]1(NC(=O)[C@@H]1C[C@@H](Oc2cc(-c3csc(NC(=O)CC(C)(C)C)n3)nc3cc(OC)ccc23)CN1C(=O)[C@@H](NC(=O)OC1CCCC1)C(C)(C)C)C(=O)O`, the bioavailability was determined as 39%.

The molecule `C=C[C@@H]1C[C@]1(NC(=O)[C@@H]1C[C@@H](Oc2cc(-c3csc(NC(=O)CC)n3)nc3c(C)c(OC)ccc23)CN1C(=O)[C@@H](NC(=O)OC1CCCC1)C(C)(C)C)C(=O)O` displayed a bioavailability of 56%.

Test system in another data set: not listed separately
As to the kind of experiment: Cmax in rat at 5 mg/kg, po. The format is ADME, organism-based. Set-up: dose 5 mg/kg, route oral. The note with it: in vivo. The method, boiled down:
as §2
For `C=C[C@@H]1C[C@]1(NC(=O)[C@@H]1C[C@@H](Oc2cc(-c3csc(NC(C)C)n3)nc3cc(OC)ccc23)CN1C(=O)[C@@H](NC(=O)OC1CCCC1)C(C)(C)C)C(=O)O`, the Cmax came out at 790 nM.

In turn, `C=C[C@@H]1C[C@]1(NC(=O)[C@@H]1C[C@@H](Oc2cc(-c3csc(NC(=O)CC(C)(C)C)n3)nc3cc(OC)ccc23)CN1C(=O)[C@@H](NC(=O)OC1CCCC1)C(C)(C)C)C(=O)O` yielded a Cmax of 1100 nM.

The molecule `C=C[C@@H]1C[C@]1(NC(=O)[C@@H]1C[C@@H](Oc2cc(-c3csc(NC(=O)CC)n3)nc3c(C)c(OC)ccc23)CN1C(=O)[C@@H](NC(=O)OC1CCCC1)C(C)(C)C)C(=O)O` came in with a Cmax of 820 nM.

Test system in another data set: not listed separately
As to the kind of experiment: Inhibition of HCV NS3 protease. On the set-up: species or system Hepacivirus hominis.
Settings: not given
The method, boiled down:
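Genotype 1b NS3-NS4A (0.5 nM) with 5 μM fluorogenic depsipeptide substrate anthranilyl-DDIVPAbu[C(O)-O]AMY(3-NO2)-TW-OH in 50 mM Tris-HCl pH 8.0, 0.25 M sodium citrate, 0.01% dodecyl maltoside, 1 mM TCEP, 5% DMSO; 60-70 min at 23 °C, stopped with 1 M MES pH 5.8; product fluorescence read; IC50 from percent inhibition by nonlinear fit.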
`C=C[C@@H]1C[C@]1(NC(=O)[C@@H]1C[C@@H](Oc2cc(-c3csc(NC(C)C)n3)nc3cc(OC)ccc23)CN1C(=O)[C@@H](NC(=O)OC1CCCC1)C(C)(C)C)C(=O)O` registered a 50% inhibitory concentration (IC50) of 0.014 µM.

Molecule `C=C[C@@H]1C[C@]1(NC(=O)[C@@H]1C[C@@H](Oc2cc(-c3csc(NC(C)C)n3)nc3cc(OC)ccc23)CN1C(=O)[C@@H](O)C(C)(C)C)C(=O)O` returned a concentration for half-maximal inhibition (IC50) of 0.32 µM.

`C=C[C@@H]1C[C@]1(NC(=O)[C@@H]1C[C@@H](Oc2cc(-c3csc(NC(C)C)n3)nc3cc(OC)ccc23)CN1C(=O)[C@@H](NC(=O)OC(C)(C)C)C(C)(C)C)C(=O)O` registered a half-inhibitory concentration (IC50) of 0.043 µM.

For the molecule `C=C[C@@H]1C[C@]1(NC(=O)[C@@H]1C[C@@H](Oc2cc(-c3csc(NC(C)C)n3)nc3cc(OC)ccc23)CN1C(=O)[C@@H](NC(=O)OC1CCC1)C(C)(C)C)C(=O)O`, it took 0.012 µM to reach half-maximal inhibition (IC50).

`C=C[C@@H]1C[C@]1(NC(=O)[C@@H]1C[C@@H](Oc2cc(-c3csc(NC(C)C)n3)nc3cc(OC)ccc23)CN1C(=O)[C@@H](NC(=O)OC1CCCCC1)C(C)(C)C)C(=O)O`: the IC50 amounted to 0.018 µM.

For `C=C[C@@H]1C[C@]1(NC(=O)[C@@H]1C[C@@H](Oc2cc(-c3csc(NC(C)=O)n3)nc3cc(OC)ccc23)CN1C(=O)[C@@H](NC(=O)OC1CCCC1)C(C)(C)C)C(=O)O`, half-maximal inhibition (IC50) required 0.005 µM.

The molecule `C=C[C@@H]1C[C@]1(NC(=O)[C@@H]1C[C@@H](Oc2cc(-c3csc(NC(=O)CC(C)(C)C)n3)nc3cc(OC)ccc23)CN1C(=O)[C@@H](NC(=O)OC1CCCC1)C(C)(C)C)C(=O)O` displayed an IC50 of 0.017 µM.

Molecule `C=C[C@@H]1C[C@]1(NC(=O)[C@@H]1C[C@@H](Oc2cc(-c3csc(NC(C)C)n3)nc3c(C)c(OC)ccc23)CN1C(=O)[C@@H](NC(=O)OC1CCCC1)C(C)(C)C)C(=O)O` showed an IC50 of 0.015 µM.

As to `C=C[C@@H]1C[C@]1(NC(=O)[C@@H]1C[C@@H](Oc2cc(-c3csc(NC(=O)CC)n3)nc3c(C)c(OC)ccc23)CN1C(=O)[C@@H](NC(=O)OC1CCCC1)C(C)(C)C)C(=O)O`, the concentration for half-maximal inhibition (IC50) came out at 0.01 µM.

Test system in another data set: not listed separately
Description: AUC (0 to infinity) in rat at 5 mg/kg, po. It counts as ADME, organism-based. On the set-up: time infinity, dose 5 mg/kg, route oral. The conditions noted are these: plasma. The method, boiled down: as §2
Consider `C=C[C@@H]1C[C@]1(NC(=O)[C@@H]1C[C@@H](Oc2cc(-c3csc(NC(C)C)n3)nc3cc(OC)ccc23)CN1C(=O)[C@@H](NC(=O)OC1CCCC1)C(C)(C)C)C(=O)O`, for which the AUC(0-inf) is 2.4 µM·h.

`C=C[C@@H]1C[C@]1(NC(=O)[C@@H]1C[C@@H](Oc2cc(-c3csc(NC(=O)CC(C)(C)C)n3)nc3cc(OC)ccc23)CN1C(=O)[C@@H](NC(=O)OC1CCCC1)C(C)(C)C)C(=O)O`: the AUC(0-inf) came to 2.8 µM·h.

`C=C[C@@H]1C[C@]1(NC(=O)[C@@H]1C[C@@H](Oc2cc(-c3csc(NC(=O)CC)n3)nc3c(C)c(OC)ccc23)CN1C(=O)[C@@H](NC(=O)OC1CCCC1)C(C)(C)C)C(=O)O` had a total exposure AUC(0-inf) of 3.5 µM·h.

The test system of a further data set is Hepatitis C virus. Description: Antiviral activity against HCV Con1 by cell based-luciferase reporter gene assay. The format is functional, organism-based, Hepacivirus hominis.
Settings: not given
An outline of the steps: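 Bicistronic luciferase reporter replicon cells (Con1 genotype 1b NS2-NS5B) exposed to compound for 72 h; luciferase read with Bright-Glo substrate by luminescence. EC50 fitted by nonlinear regression.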
(A reporter such as luciferase makes a cellular process visible.)
In turn, `C=C[C@@H]1C[C@]1(NC(=O)[C@@H]1C[C@@H](Oc2cc(-c3csc(NC(C)C)n3)nc3cc(OC)ccc23)CN1C(=O)[C@@H](NC(=O)OC1CCCC1)C(C)(C)C)C(=O)O` registered a 50% effective concentration (EC50) of 0.045 µM.

The molecule `C=C[C@@H]1C[C@]1(NC(=O)[C@@H]1C[C@@H](Oc2cc(-c3csc(NC(C)C)n3)nc3cc(OC)ccc23)CN1C(=O)[C@@H](NC(=O)OC1CCC1)C(C)(C)C)C(=O)O` showed a concentration for a half-maximal effect (EC50) of 0.11 µM.

In turn, `C=C[C@@H]1C[C@]1(NC(=O)[C@@H]1C[C@@H](Oc2cc(-c3csc(NC(C)C)n3)nc3cc(OC)ccc23)CN1C(=O)[C@@H](NC(=O)OC1CCCCC1)C(C)(C)C)C(=O)O` had an EC50 of 0.09 µM.

With `C=C[C@@H]1C[C@]1(NC(=O)[C@@H]1C[C@@H](Oc2cc(-c3csc(NC(C)=O)n3)nc3cc(OC)ccc23)CN1C(=O)[C@@H](NC(=O)OC1CCCC1)C(C)(C)C)C(=O)O`, the EC50 was 0.034 µM.

In the case of `C=C[C@@H]1C[C@]1(NC(=O)[C@@H]1C[C@@H](Oc2cc(-c3csc(NC(=O)CC(C)(C)C)n3)nc3cc(OC)ccc23)CN1C(=O)[C@@H](NC(=O)OC1CCCC1)C(C)(C)C)C(=O)O`, the half-maximal effective concentration (EC50) amounted to 0.068 µM.

With `C=C[C@@H]1C[C@]1(NC(=O)[C@@H]1C[C@@H](Oc2cc(-c3csc(NC(C)C)n3)nc3c(C)c(OC)ccc23)CN1C(=O)[C@@H](NC(=O)OC1CCCC1)C(C)(C)C)C(=O)O`, the response was half-maximal at 0.04 µM (EC50).

For `C=C[C@@H]1C[C@]1(NC(=O)[C@@H]1C[C@@H](Oc2cc(-c3csc(NC(=O)CC)n3)nc3c(C)c(OC)ccc23)CN1C(=O)[C@@H](NC(=O)OC1CCCC1)C(C)(C)C)C(=O)O`, the response was half-maximal at 0.017 µM (EC50).

Test system in another data set: not listed separately
Description: Clearance in rat at 2 mg/kg, iv. It counts as ADME, organism-based. The note with it: in vivo. Set-up: dose 2 mg/kg, route intravenous. An outline of the steps: as §1
The molecule `C=C[C@@H]1C[C@]1(NC(=O)[C@@H]1C[C@@H](Oc2cc(-c3csc(NC(C)C)n3)nc3cc(OC)ccc23)CN1C(=O)[C@@H](NC(=O)OC1CCCC1)C(C)(C)C)C(=O)O` yielded a clearance of 24 mL/min/kg.

The molecule `C=C[C@@H]1C[C@]1(NC(=O)[C@@H]1C[C@@H](Oc2cc(-c3csc(NC(=O)CC(C)(C)C)n3)nc3cc(OC)ccc23)CN1C(=O)[C@@H](NC(=O)OC1CCCC1)C(C)(C)C)C(=O)O` came in with a clearance of 14 mL/min/kg.

In turn, `C=C[C@@H]1C[C@]1(NC(=O)[C@@H]1C[C@@H](Oc2cc(-c3csc(NC(=O)CC)n3)nc3c(C)c(OC)ccc23)CN1C(=O)[C@@H](NC(=O)OC1CCCC1)C(C)(C)C)C(=O)O` registered a clearance of 15 mL/min/kg.

Test system in a further data set: not listed separately
As to the kind of experiment: Volume of distribution at steady state in rat at 2 mg/kg, iv. It counts as ADME, organism-based. On the set-up: dose 2 mg/kg, route intravenous. The conditions noted are these: in vivo, read-out: Vdss. An outline of the steps: as §1
Consider `C=C[C@@H]1C[C@]1(NC(=O)[C@@H]1C[C@@H](Oc2cc(-c3csc(NC(C)C)n3)nc3cc(OC)ccc23)CN1C(=O)[C@@H](NC(=O)OC1CCCC1)C(C)(C)C)C(=O)O`, for which the Vd is 3.7 L/kg.

Turning to `C=C[C@@H]1C[C@]1(NC(=O)[C@@H]1C[C@@H](Oc2cc(-c3csc(NC(=O)CC(C)(C)C)n3)nc3cc(OC)ccc23)CN1C(=O)[C@@H](NC(=O)OC1CCCC1)C(C)(C)C)C(=O)O`, the Vd is 0.83 L/kg.

`C=C[C@@H]1C[C@]1(NC(=O)[C@@H]1C[C@@H](Oc2cc(-c3csc(NC(=O)CC)n3)nc3c(C)c(OC)ccc23)CN1C(=O)[C@@H](NC(=O)OC1CCCC1)C(C)(C)C)C(=O)O`: the Vd amounted to 1.8 L/kg.
